We go through six compounds from ChEMBL document CHEMBL1144306, “1-Hydroxyalkyl-3-phenylthioureas as novel HDL-elevating agents” (2005).

What all share (assay type): functional
The test system of assay [1] is Rattus norvegicus. Briefly: Effect on level of apolipoprotein (Apo) AI (relative to untreated control) in cholesterol fed-male rats at 62 mg/kg/day. Summed up: (§1)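 Six male Sprague–Dawley rats per group, fed a cholic acid/cholesterol-supplemented diet, received compound in the diet ad libitum for eight days. Serum Apo A–I was measured by SDS-PAGE or by rat competition ELISA and reported as % change versus untreated controls (p < 0.05). Gemfibrozil was the internal positive control in each study.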

The test system of assay [2] is Rattus norvegicus. Briefly: Effect on level of total cholesterol (relative to untreated control) in cholesterol fed-male rats at 62 mg/kg/day. Summed up:
(§2)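 Male Sprague–Dawley rats (groups of six) fed a cholic acid- and cholesterol-supplemented diet; compound mixed into the diet, given ad libitum for eight days. Lipoproteins were separated by ultracentrifugation, and cholesterol was measured by an enzymatic colorimetric method. Results are % change versus untreated controls, with significance at p < 0.05.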

Assay [3] deals with Rattus norvegicus. Briefly: Effect on level of high density lipoprotein cholesterol (relative to untreated control) in cholesterol fed-male rats at 62 mg/kg/day. A digest of the protocol:
as §2

Assay [4] relates to Rattus norvegicus. Briefly: Effect on level of triglyceride in (relative to untreated control) in cholesterol fed-male rats at 62 mg/kg/day. A digest of the protocol:
(§3)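 Serum triglycerides were measured in groups of six male Sprague–Dawley rats on a cholic acid/cholesterol-supplemented diet. Compound was dosed in the diet, ad libitum, for eight days. Results are % change relative to untreated controls, with significance at p < 0.05.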

In assay [5] the test system is Rattus norvegicus. Briefly: Effect on change in body weight gain (relative to untreated control) in cholesterol fed-male rats at 62 mg/kg/day. A digest of the protocol:
(§4)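 Male Sprague–Dawley rats, six per group, on a cholic acid- and cholesterol-supplemented diet. Compounds were mixed into the diet and given ad libitum for eight days. Change in body weight gain is expressed as a percentage of untreated controls. Significance was set at p < 0.05 versus untreated controls.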

In assay [6] the test system is Rattus norvegicus. The assay can be described thus: Effect on level of high density lipoprotein cholesterol (relative to untreated control) in cholesterol fed-male rats at 63 mg/kg/day. A digest of the protocol: as §2
Assay [7] has as its system Rattus norvegicus. The assay can be described thus: Effect on level of apolipoprotein (Apo) AI (relative to untreated control) in cholesterol fed-male rats at 63 mg/kg/day. Summed up: as §1
Assay [8] deals with Rattus norvegicus. Briefly: Effect on change in body weight gain (relative to untreated control) in cholesterol fed-male rats at 63 mg/kg/day. Summed up: as §4
Assay [9] concerns Rattus norvegicus. Briefly: Effect on level of total cholesterol (relative to untreated control) in cholesterol fed-male rats at 63 mg/kg/day. A digest of the protocol:
as §2

In assay [10] the test system is Rattus norvegicus. Briefly: Effect on level of triglyceride in (relative to untreated control) in cholesterol fed-male rats at 63 mg/kg/day. Summed up: as §3
For assay [11], the system named is Rattus norvegicus. Briefly: Effect on level of total cholesterol (relative to untreated control) in cholesterol fed-male rats at 38 mg/kg/day. Summed up:
as §2

In assay [12] the test system is Rattus norvegicus. The assay can be described thus: Effect on level of high density lipoprotein cholesterol (relative to untreated control) in cholesterol fed-male rats at 38 mg/kg/day. Summed up:
(§5)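 Cholic acid/cholesterol-fed male Sprague–Dawley rats (n = 6 per group) were dosed via diet ad libitum for eight days. Lipoproteins were separated by ultracentrifugation and HDL cholesterol was quantified by an enzymatic colorimetric method. Values are % change relative to untreated controls, with significance at p < 0.05. Gemfibrozil was the internal positive control.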

In assay [13] the test system is Rattus norvegicus. The assay can be described thus: Effect on change in body weight gain (relative to untreated control) in cholesterol fed-male rats at 38 mg/kg/day. Summed up:
as §4

Assay [14] relates to Rattus norvegicus. Briefly: Effect on level of triglyceride in (relative to untreated control) in cholesterol fed-male rats at 38 mg/kg/day. Summed up:
as §3

Assay [15] has as its system Rattus norvegicus. The assay can be described thus: Effect on level of apolipoprotein (Apo) AI (relative to untreated control) in cholesterol fed-male rats at 38 mg/kg/day. A digest of the protocol: as §1
In assay [16] the test system is Rattus norvegicus. Briefly: Effect on change in body weight gain (relative to untreated control) in cholesterol fed-male rats at 76 mg/kg/day. Summed up:
as §4

In assay [17] the test system is Rattus norvegicus. The assay can be described thus: Effect on level of total cholesterol (relative to untreated control) in cholesterol fed-male rats at 76 mg/kg/day. A digest of the protocol: as §2
Assay [18] deals with Rattus norvegicus. Briefly: Effect on level of high density lipoprotein cholesterol (relative to untreated control) in cholesterol fed-male rats at 76 mg/kg/day. Summed up:
as §2

Assay [19] relates to Rattus norvegicus. Briefly: Effect on level of triglyceride in (relative to untreated control) in cholesterol fed-male rats at 76 mg/kg/day. A digest of the protocol:
as §3

The subject of assay [20] is Rattus norvegicus. The assay can be described thus: Effect on level of apolipoprotein (Apo) AI (relative to untreated control) in cholesterol fed-male rats at 76 mg/kg/day. A digest of the protocol: as §1
Assay [21] deals with Rattus norvegicus. Briefly: Effect on change in body weight gain (relative to untreated control) in cholesterol fed-male rats at 60 mg/kg/day. A digest of the protocol: as §4
In assay [22] the test system is Rattus norvegicus. Briefly: Effect on level of apolipoprotein (Apo) AI (relative to untreated control) in cholesterol fed-male rats at 60 mg/kg/day. A digest of the protocol:
as §1

Assay [23] deals with Rattus norvegicus. Briefly: Effect on level of total cholesterol (relative to untreated control) in cholesterol fed-male rats at 60 mg/kg/day. A digest of the protocol:
as §2

In assay [24] the test system is Rattus norvegicus. The assay can be described thus: Effect on level of high density lipoprotein cholesterol (relative to untreated control) in cholesterol fed-male rats at 60 mg/kg/day. A digest of the protocol:
as §5

Assay [25] concerns Rattus norvegicus. Briefly: Effect on level of triglyceride in (relative to untreated control) in cholesterol fed-male rats at 60 mg/kg/day. A digest of the protocol: as §3
Assay [26] has as its system Rattus norvegicus. Briefly: Effect on change in body weight gain (relative to untreated control) in cholesterol fed-male rats at 78 mg/kg/day. Summed up: as §4
Assay [27] concerns Rattus norvegicus. Briefly: Effect on level of apolipoprotein (Apo) AI (relative to untreated control) in cholesterol fed-male rats at 78 mg/kg/day. A digest of the protocol:
as §1

The test system of assay [28] is Rattus norvegicus. Briefly: Effect on level of triglyceride in (relative to untreated control) in cholesterol fed-male rats at 78 mg/kg/day. Summed up:
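Compound given in diet ad libitum for eight days to groups of six male Sprague–Dawley rats on a cholic acid and cholesterol-supplemented diet. Serum triglycerides expressed as % change relative to untreated controls, with significance at p < 0.05. Gemfibrozil served as internal positive control within each study.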

Assay [29] relates to Rattus norvegicus. The assay can be described thus: Effect on level of total cholesterol (relative to untreated control) in cholesterol fed-male rats at 78 mg/kg/day. Summed up:
as §2

Assay [30] relates to Rattus norvegicus. Briefly: Effect on level of high density lipoprotein cholesterol (relative to untreated control) in cholesterol fed-male rats at 78 mg/kg/day. A digest of the protocol: as §2

On to `Cc1ccc(Cl)cc1N/C(S)=N/C[C@@H](C)O`, for which the Activity in assay [1] is listed as 25%; in assay [2], -1%; in assay [3], 60%; in assay [4], -68%; in assay [5], -69%.

As to `Cc1ccc(C)c(N/C(S)=N/CCO)c1`, the Activity was 62% in assay [6]; 0% in [7]; -117% in assay [8]; 32% in [9]; -32% in assay [10].

Take `Cc1ccc(Cl)cc1/N=C(\S)NCC(=O)O`: the Activity in assay [11] came to 24%; in assay [12] it was 8%; in assay [13], 10%; in [14], 4%; in [15], 14%.

With `Cc1ccc(Cl)cc1N/C(S)=N/[C@@H](C)CO`, the Activity was 10% in [16]; 48% in assay [17]; 32% in [18]; 1% in [19]; 20% in assay [20].

`OCC/N=C(\S)Nc1cc(Cl)cc(Cl)c1`: the Activity in assay [21] was -90%; in assay [22], 48%; in assay [23], 9%; in [24], 50%; in [25], -35%.

`Cc1ccc(Cl)cc1/N=C(\S)N1CCC(O)C1` (stereo not given): the Activity in assay [26] is 2%; in assay [27], 4%; in assay [28], -24%; in [29] it was -5%; in assay [30], 9%.
